Columns and labels:
CCRF-CEM [1] = experiment: Growth inhibition of human CCRF-CEM cells at 10 uM after 2 days by MTT assay; assay type: functional; settings: 48 h
HCT-116 [2] = experiment: Growth inhibition of human HCT116 cells at 10 uM after 2 days by MTT assay; assay type: functional; settings: HCT-116, 48 h
CCRF-CEM [3] = experiment: Growth inhibition of human CCRF-CEM cells after 2 days by MTT assay; assay type: functional; settings: 48 h
HCT-116 [4] = experiment: Growth inhibition of human HCT116 cells after 2 days by MTT assay; assay type: functional; settings: HCT-116, 48 h
Method in brief: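 HCT116 colorectal carcinoma cells from KCLB/ATCC were grown in RPMI 1640/DMEM with 10% heat-inactivated FBS at 37 °C and 5% CO₂. Cells were seeded at 5 × 10⁴ cells/ml and exposed in duplicate to a range of concentrations for two days. MTT dye was added for up to 4 h at 37 °C, formazan was solubilized overnight at room temperature, and A570 gave GI₅₀.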

HaCaT = experiment: Cytotoxicity against human HaCaT cells

| GI50 (CCRF-CEM [3]) | GI50 (HCT-116 [4]) | SMILES | inhibition at 10 µM (CCRF-CEM [1]) | inhibition at 10 µM (HCT-116 [2]) | IC50 (HaCaT) |
| --- | --- | --- | --- | --- | --- |
|  |  | COc1ccc(-c2cn(-c3ccc(O)c(C(=O)Nc4cccc(C(F)(F)F)c4)c3)nn2)cc1 | 12% | 9% |  |
|  |  | COC(=O)c1cc(-n2cc(-c3cc(OC)ccc3OC)nn2)ccc1O | 3% | 6% |  |
|  |  | COc1ccc(-c2cn(-c3ccc(O)c(C(=O)OCCCc4ccccc4)c3)nn2)cc1 | 5% | 12% |  |
| > 100 µM | 12.9 µM | COc1ccc(OC)c(-c2cn(-c3ccc(O)c(C(=O)Nc4cccc(C(F)(F)F)c4)c3)nn2)c1 | 15% | 46% |  |
|  |  | COC(=O)c1cc(-n2cc(-c3cc(OC)cc(OC)c3)nn2)ccc1O | 3% | 3% |  |
|  |  | COc1ccc(OC)c(-c2cn(-c3ccc(O)c(C(=O)O)c3)nn2)c1 | 9% |  |  |
| 13.9 µM | > 100 µM | COC(=O)c1cc(-n2cc(-c3cc(O)ccc3O)nn2)ccc1O | 52% | 15% |  |
|  |  | COc1ccccc1-c1cn(-c2ccc(O)c(C(=O)O)c2)nn1 | 9% | 4% |  |
| 6.41 µM | 4.37 µM | COc1cc(OC)cc(-c2cn(-c3ccc(O)c(C(=O)Nc4cccc(C(F)(F)F)c4)c3)nn2)c1 | 73% | 62% |  |
| 10.5 µM | 7.92 µM | COc1ccccc1-c1cn(-c2ccc(O)c(C(=O)Nc3cccc(C(F)(F)F)c3)c2)nn1 | 65% | 61% |  |
|  |  | O=C(NCCc1ccc(F)cc1)c1cc(-n2cc(-c3cc(O)ccc3O)nn2)ccc1O | 15% | 18% |  |
| 0.02 µM | 0.4 µM | COc1cccc2c1C(=O)c1c(O)c3c(c(O)c1C2=O)C[C@@](O)(C(=O)CO)C[C@@H]3O[C@H]1C[C@H](N)[C@H](O)[C@H](C)O1 [DOXORUBICIN] |  |  |  |
|  |  | O=C(Nc1cccc(C(F)(F)F)c1)c1cc(-n2cc(-c3cccc(O)c3)nn2)ccc1O | 13% | 25% |  |
|  |  | COc1cc(OC)cc(-c2cn(-c3ccc(O)c(C(=O)OCCCc4ccccc4)c3)nn2)c1 | 8% | 19% |  |
|  |  | COC(=O)c1cc(-n2cc(-c3ccc(OC)cc3)nn2)ccc1O | 16% | 6% |  |
|  |  | O=C(O)c1cc(NCc2cc(O)ccc2O)ccc1O [LAVENDUSTIN C] |  |  | > 100 µM |
| 22.9 µM | 13.6 µM | COc1ccc(OC)c(-c2cn(-c3ccc(O)c(C(=O)NCCc4ccc(F)cc4)c3)nn2)c1 | 35% | 44% |  |
| > 100 µM | 16.1 µM | COc1cc(OC)cc(-c2cn(-c3ccc(O)c(C(=O)NCCc4ccc(F)cc4)c3)nn2)c1 | 35% | 43% |  |
|  |  | O=C(O)c1cc(-n2cc(-c3cccc(O)c3)nn2)ccc1O | 3% | 5% |  |
| > 100 µM | 12.5 µM | COc1ccc(-c2cn(-c3ccc(O)c(C(=O)NCCc4ccc(F)cc4)c3)nn2)cc1 | 21% | 62% |  |
|  |  | COc1ccccc1-c1cn(-c2ccc(O)c(C(=O)NCCc3ccc(F)cc3)c2)nn1 | 11% | 23% |  |
|  |  | COC(=O)c1cc(-n2cc(-c3cccc(O)c3)nn2)ccc1O | 5% | 6% |  |
| 22.8 µM | > 100 µM | O=C(NCCc1ccc(F)cc1)c1cc(-n2cc(-c3cccc(O)c3)nn2)ccc1O | 35% |  |  |
|  |  | O=C(OCCCc1ccccc1)c1cc(-n2cc(-c3cccc(O)c3)nn2)ccc1O | 9% | 11% |  |
| 0.93 µM | 20.4 µM | O=C(OCCCc1ccccc1)c1cc(-n2cc(-c3cc(O)ccc3O)nn2)ccc1O | 81% | 39% |  |
|  |  | COc1cc(OC)cc(-c2cn(-c3ccc(O)c(C(=O)O)c3)nn2)c1 | 9% | 2% |  |
|  |  | COc1ccccc1-c1cn(-c2ccc(O)c(C(=O)OCCCc3ccccc3)c2)nn1 | 4% | 7% |  |
|  |  | COC(=O)c1cc(-n2cc(-c3ccccc3OC)nn2)ccc1O | 6% | 8% |  |
|  |  | COc1ccc(-c2cn(-c3ccc(O)c(C(=O)O)c3)nn2)cc1 | 9% | 8% |  |
|  |  | COc1ccc(OC)c(-c2cn(-c3ccc(O)c(C(=O)OCCCc4ccccc4)c3)nn2)c1 | 5% | 13% |  |

Source: ChEMBL document CHEMBL1177770, “A rapid synthesis of lavendustin-mimetic small molecules by click fragment assembly” (Bioorg Med Chem Lett, 2010)
